The values that follow come from publication PMC9924909 (Brain, 2022).

Data set [1] concerns monosialodihexosylganglioside. Put plainly: Monosialodihexosylganglioside in CSF. It counts as in vivo, human. Conditions: Weeks 4, 26 and 52; measurable at baseline in eight of 11 patients. In outline:
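Exploratory CSF biomarkers quantified in CSF taken by lumbar puncture at baseline and Weeks 1, 4, 26 and 52. Adults with GD3 received oral test compound 15 mg once daily plus maintenance IV enzyme replacement for 52 weeks.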

Data set [2] can be described thus: Venglustat plasma pharmacokinetics, LEAP trial. It counts as in vivo, human. The following applies: for plasma venglustat concentration, mean (SD): 10 patients (Patient 9 excluded); for plasma venglustat concentration, Patient 9: single patient with low exposure. An outline of the steps: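 Plasma sampled on Day 1 pre-dose and at 1, 2, 4, 8 and 24 h. Further samples taken 2–4 h post-dose at Weeks 4, 26 and 52, and pre-dose at Weeks 12 and 39. Oral test compound 15 mg once daily. […] Values below LLOQ entered as 0.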

One may read the AUC(0-t) as exposure summed from dosing to a finite time, without extrapolation to infinity. A low value points to low exposure. What is called Cmax is the peak of the concentration-time curve. The Tmax is the time at which the peak concentration occurs. `CC(C)(NC(=O)O[C@@H]1CN2CCC1CC2)c1csc(-c2ccc(F)cc2)n1` [Venglustat]: in data set [1], the “monosialodihexosylganglioside in CSF on treatment” value is listed as “undetectable in all CSF samples”. Moreover, in data set [2] (4 h post-dose plasma concentrations, 15 mg once daily), the “accumulation in plasma after once-daily dosing versus Day 1” value is on record as around 2 fold. For the same compound, the “plasma venglustat concentration, mean (SD)” value in data set [2] (Day 1, ~4 h post-dose, 15 mg once daily) is 48 (17.5) ng/ml; in data set [2] (Week 4, ~4 h post-dose, 15 mg once daily), 116 (48.1) ng/ml; in data set [2] (Week 26, ~4 h post-dose, 15 mg once daily), 120 (40.1) ng/ml; in data set [2] (Week 52, ~4 h post-dose, 15 mg once daily) it was 114 (65.8) ng/ml. The “plasma venglustat concentration, Patient 9” value in data set [2] (Week 4) is 102 ng/mL; in data set [2] (Week 26), 53.3 ng/mL; in data set [2] (Week 52), “undetectable”. For the same compound, in data set [2] (human, plasma, po, 15 mg), the AUC(0-t) is 851 ng·h/mL. In data set [2] (human, plasma, po, 15 mg), this compound showed a Cmax of 58.1 ng/mL. For the same compound, the Tmax in data set [2] (human, plasma, po, 15 mg) was determined as 2 h. Besides, the “steady state reached (plasma)” value in data set [2] (mean plasma concentrations, Patient 9 excluded, 15 mg once daily) is given as at most 4 Week.
